In publication PMC3445775 (Hepatology (Baltimore, Md.), 2012):
Entries after “also recorded” stand apart in the source; their conditions may differ.

Key:
[1] = target: T1, human FATP5 (Homo sapiens, UniProt Q9Y2P5); format: cell-based
T1 sequence (Q9Y2P5 1-690): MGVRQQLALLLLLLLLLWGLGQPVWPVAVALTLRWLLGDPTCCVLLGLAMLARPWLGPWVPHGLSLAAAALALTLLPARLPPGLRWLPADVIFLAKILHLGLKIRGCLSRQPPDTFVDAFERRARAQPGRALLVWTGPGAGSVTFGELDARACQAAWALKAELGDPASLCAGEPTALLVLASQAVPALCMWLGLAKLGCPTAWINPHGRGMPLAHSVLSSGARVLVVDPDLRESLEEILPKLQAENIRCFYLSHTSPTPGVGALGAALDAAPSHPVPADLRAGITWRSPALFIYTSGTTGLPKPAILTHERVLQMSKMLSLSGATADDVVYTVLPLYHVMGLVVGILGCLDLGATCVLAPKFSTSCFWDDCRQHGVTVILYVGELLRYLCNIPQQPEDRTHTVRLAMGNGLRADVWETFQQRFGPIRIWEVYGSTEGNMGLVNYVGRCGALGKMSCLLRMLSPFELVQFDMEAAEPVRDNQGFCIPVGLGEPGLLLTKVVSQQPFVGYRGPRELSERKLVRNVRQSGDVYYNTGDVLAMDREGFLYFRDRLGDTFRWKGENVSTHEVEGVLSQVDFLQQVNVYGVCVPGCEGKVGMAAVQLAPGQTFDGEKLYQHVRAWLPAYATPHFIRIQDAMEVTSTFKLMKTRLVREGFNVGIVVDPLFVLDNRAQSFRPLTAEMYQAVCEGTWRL
In short: (§1)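 HEK-293 cells stably expressing human FATP4, FATP2 or FATP5 were maintained in DMEM/10% FBS with 1 mg/ml G418. Cells were plated at 30,000–50,000/well overnight to 50–70% confluency. They were preincubated 30 min (5% CO2) with test compound, diluted from DMSO stock into HBSS with 20 mM HEPES, 4.5 g/L glucose and 0.1% fatty-acid-free BSA. Compound in quencher mix containing 2 μM C1-BODIPY-C12 was then added. Fluorescence (ex 488/em 515 nm, bottom read) was recorded every 2 min for 2 h, and uptake velocities were derived by linear regression.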

[2] = target: hsFATP4 (Homo sapiens, UniProt Q6P1M0); assay: Quencher-based LCFA uptake assay, FATP4 expressing 293 cells; format: cell-based; settings: result in words
In short: as §1

[3] = test system: FATP5 and FATP2; assay: Inhibition reversibility assay; format: cell-based, human; settings: 30 min treatment followed by brief washes with PBS
[4] = test system: primary human hepatocytes; assay: FACS-based LCFA uptake assay, primary human hepatocytes; format: cell-based; settings: 10 or 100 μM, viable cells
In short: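 Suspended primary human hepatocytes were pretreated with test compound at 10 or 100 μM in DMEM (37°C, 5% CO2, 30 min). C1-BODIPY-C12 bound to 0.1% BSA was then added to a final 2 μM for 30 min at 37°C. Uptake was stopped on ice, and cells were centrifuged at 4°C and resuspended in cold PBS. Propidium iodide was added, and mean BODIPY fluorescence of 5000 viable PI-negative cells was taken from histogram plots.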

[5] = test system: primary mouse hepatocytes from C57Bl/6 animals; assay: Quencher based LCFA uptake assay, wild-type mouse primary hepatocytes; format: cell-based
[6] = test system: primary hepatocytes from FATP5-null animals; assay: Quencher based LCFA uptake assay, FATP5-null mouse primary hepatocytes; format: cell-based; settings: FATP5 KO
In short: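 Primary hepatocytes from FATP5-null mice were isolated by portal-vein perfusion and collagenase digestion. Viability was checked by trypan blue, and cells were plated on collagen (150,000 cells/well) in DMEM/FBS with insulin-transferrin-selenium overnight. Test compound from DMSO stock in HBSS (20 mM HEPES, 4.5 g/L glucose, 0.1% fatty-acid-free BSA) was applied for 30 min. It was replaced by the same compound in quencher mix with 2 μM C1-BODIPY-C12. Bottom-read fluorescence (ex 488/em 515 nm) was taken every 2 min for 2 h, and velocities were obtained by linear regression.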

[7] = test system: primary mouse hepatocytes; assay: XTT viability of primary mouse hepatocytes; format: cell-based; settings: 48 hour treatment
[8] = oral administration of UDCA; ref [41]; cited from earlier work
[9] = test system: NASH; settings: cited from earlier work
[10] = target: human FATP2 (Homo sapiens, UniProt O14975); format: cell-based
In short: as §1

[11] = test system: 293 cells; assay: XTT toxicity assay, stable 293 cell lines; format: cell-based, human; settings: 48 hours
In short: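 Stable 293 cells in DMEM/FBS were incubated overnight in 5% CO2. The indicated test compound or DMSO control was added, and after a further 48 h viability was measured with an XTT kit per the manufacturer's instructions.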

[12] = test system: Mouse primary hepatocytes; assay: Uptake assay of radiolabeled compounds, primary hepatocytes; format: cell-based; settings: 5 μM DCA
[13] = test system: hepatic LCFA uptake; assay: Non-radioactive in vivo hepatic LCFA uptake assay; set-up: species or system mouse
[14] = test system: hepatic triglyceride accumulation; assay: Chronic bile acid injection during high-fat diet; format: in vivo, mouse; settings: 3.2 mg/kg s.c. daily
In short: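 Individually housed mice on a high-fat diet (60% calories from fat) received daily s.c. injections of test compound, 3.2 mg/kg in 20 μl DMSO, above the right hip for 47 days. Controls received DMSO vehicle. Mice were fasted 4 h and euthanised with CO2, and injection sites were checked for precipitate. Liver lysates were assayed for protein (BCA) and TAG.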

[15] = test system: hepatic TAG content; assay: 7 week bile acid supplemented high-fat diet feeding; format: in vivo, mouse
[16] = test system: acute liver LCFA absorption; assay: 1 week DCA/high-fat food feeding pilot; format: in vivo, mouse
[17] = test system: intestinal fatty acid absorption; assay: Non-radioactive intestinal in vivo LCFA absorption assay; set-up: species or system mouse; settings: gavage of olive oil/BODIPY-FFA with 0.05% DCA
In short: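 Mice were gavaged with 200 μl of olive oil/20 μM BODIPY-FFA containing 0% or 0.05% bile acid. Blood was drawn at 0, 30, 60, 120 and 240 min after gavage, and serum fluorescence at 515 nm was read on a plate reader.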

[18] = test system: TGR5; settings: ref [33], [34]; cited from earlier work
[19] = 0.5mg/g in high fat food, 7 weeks

Sequence of hsFATP4 (Q6P1M0 whole entry): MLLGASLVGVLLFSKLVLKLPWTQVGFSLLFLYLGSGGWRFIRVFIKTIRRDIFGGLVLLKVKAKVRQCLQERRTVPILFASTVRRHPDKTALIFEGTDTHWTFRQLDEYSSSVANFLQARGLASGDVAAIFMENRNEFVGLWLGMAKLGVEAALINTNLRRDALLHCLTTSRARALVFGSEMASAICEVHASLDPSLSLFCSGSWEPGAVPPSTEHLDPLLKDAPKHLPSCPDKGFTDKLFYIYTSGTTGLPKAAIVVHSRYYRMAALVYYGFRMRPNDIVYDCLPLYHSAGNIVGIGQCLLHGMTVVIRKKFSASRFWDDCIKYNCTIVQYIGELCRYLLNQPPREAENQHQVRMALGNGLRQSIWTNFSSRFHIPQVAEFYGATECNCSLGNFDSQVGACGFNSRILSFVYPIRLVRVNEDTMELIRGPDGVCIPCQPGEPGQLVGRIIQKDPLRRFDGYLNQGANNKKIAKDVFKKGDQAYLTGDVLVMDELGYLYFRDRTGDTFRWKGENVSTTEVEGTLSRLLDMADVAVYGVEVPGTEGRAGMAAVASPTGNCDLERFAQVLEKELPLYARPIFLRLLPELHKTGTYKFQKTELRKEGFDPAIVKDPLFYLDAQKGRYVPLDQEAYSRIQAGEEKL

In the case of `C[C@H](CCC(=O)O)[C@H]1CC[C@H]2[C@@H]3[C@@H](O)C[C@@H]4C[C@H](O)CC[C@]4(C)[C@H]3CC[C@]12C` [UDCA, ursodeoxycholic acid, reference compound], the IC50 [1] is reported as 5 µM, the “inhibition of FATP4 LCFA uptake” value [2] is reported as “neither DCA, UDCA, nor LCA inhibited; also recorded: No inhibition” and the “Reversible Inhibition” value [3] is reported as “Yes”. For the same compound, the “inhibition of LCFA uptake by primary human hepatocytes” value [4] was “inhibited LCFA uptake”, the “inhibition of LCFA uptake by primary mouse hepatocytes” value [5] was “inhibited LCFA uptake” and the “inhibition of LCFA uptake by FATP5-null primary hepatocytes” value [6] was “failed to inhibited LCFA uptake”. The “cytotoxicity to primary mouse hepatocytes (XTT)” value [7] was “without any detectable cytotoxic effects”, the “circulating UDCA levels” value [8] was “over 17 μM” and the “effect on hepatosteatosis and NASH versus placebo” value ([9]; 13–15 mg/kg/day over 2 years, 166 patients, ref [43]) was “did not produce an effective result as compared to placebo”. For the same compound, the overall histology ([9]; 23–28 mg/kg/day for 18 months, 185 NASH patients, ref [44]) was “failed to improve the overall histology”.
In the case of `C[C@H](CCC(=O)O)[C@H]1CC[C@H]2[C@@H]3CC[C@@H]4C[C@H](O)CC[C@]4(C)[C@H]3C[C@H](O)[C@]12C` [DCA, deoxycholic acid], the IC50 [1] is reported as 0.19 µM, the IC50 [10] is reported as 5 µM and the “inhibition of FATP4 LCFA uptake” value [2] is reported as “neither DCA, UDCA, nor LCA inhibited; also recorded: No inhibition”. The “Reversible Inhibition” value [3] was “reversible and Yes”, the “toxicity (XTT assay)” value [11] was “did not display any cytotoxicity” and the “inhibition of LCFA uptake by primary mouse hepatocytes” value [5] was “inhibited hepatocyte LCFA uptake significantly”. The “inhibition of LCFA uptake by FATP5-null primary hepatocytes” value [6] was “abolished”, the “cytotoxicity to primary mouse hepatocytes (XTT)” value [7] was “not associated with toxicity” and the “uptake of 2-deoxy-D-[3H]glucose/glucose mix” value [12] was “without affecting uptake”. For the same compound, the “uptake of radiolabeled fatty acids” value ([12]; 20 μM fatty acid) was “inhibit the uptake of a wide range of fatty acids”, the “effect on in vivo hepatic LCFA uptake in FATP5 KO” value ([13]; FATP5 KO mice, 6.4mg/kg) was “abolished” and the “effect on in vivo hepatic LCFA uptake” value ([13]; WT mice, acute injection) was “inhibitory effect was observed”. The “acute reduction of hepatic LCFA uptake” value ([13]; in vivo, DCA injections) was 31%, the body weight ([14]; 47 days) was “nor did it affect food consumption or body weight” and the food consumption ([14]; 47 days) was “nor did it affect food consumption or body weight”. For the same compound, the respiration ([14]; 47 days) was “neither triggered an increase in respiration”, the “reduction in the triglyceride content of the liver” value ([14]; 47 days, WT) was 68% and the “triglyceride content of the liver” value ([14]; 47 days, WT, vehicle 6.6) was 2.1 mg TAG/g protein. The “liver TAG in FATP5-null animals” value ([14]; FATP5-null) was “did not cause a further reduction in liver TAG”, the body weight [15, 19] was “Neither DCA nor LCA feeding resulted in changes” and the “caloric output over a 36h period” value [15, 19] was “Neither DCA nor LCA feeding resulted in changes”. For the same compound, the food intake [15, 19] was “Neither DCA nor LCA feeding resulted in changes”, the respiratory rate [15, 19] was “Neither DCA nor LCA feeding resulted in changes” and the “lipid droplets in BODIPY-stained liver sections” value ([15]; 0.05% DCA in high-fat diet) was “markedly reduced lipid droplets”. For the same compound, the “hepatotoxicity or fibrosis (ALT/AST assays, liver morphology)” value ([15]; 0.05% DCA in high-fat diet, 49 days) was “did not lead to hepatotoxicity or fibrosis”, the “reduction in hepatic TAG content” value ([15]; 0.05% in high-fat diet, 7 weeks) was “approximately 50%” and the “acute liver LCFA absorption” value ([16]; DCA 0 to 0.2% in high-fat food) was “dose dependent reduction”. For the same compound, the “circulating liver enzymes (serum AST)” value ([16]; DCA 0 to 0.2% in high-fat food) was “without causing a detectable increase”, the “circulating lipids in the form of TAG and cholesterol” value ([16]; dietary DCA 0.03%-0.4%) was “unchanged” and the “intestinal fatty acid absorption (labeled fatty acid in the circulation)” value [17] was “not suppressed; also recorded: no significant effect”. For the same compound, the TGR5 activation [18] was “activate TGR5 equally”.
